Measurements: ChEMBL document CHEMBL2040711, “Synthesis, characterization and antimicrobial studies of some new quinoline incorporated benzimidazole derivatives” (2012)

Legend:
Type in all cases: functional
Conditions in all cases: read-out: DIZ
Aspergillus terreus [1] = assay: Antifungal activity against Aspergillus terreus at 12.5 ug/ml after 72 hrs by well plate method
How it was run: (§1)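 Sabouraud agar: peptone 10 g, glucose 40 g, agar 20 g per litre water, pH 5.7. Spore suspension made from a loopful of fungus in 3 mL normal saline and lawned on 20 mL agar per dish. Excess decanted, plates dried 1 h at 37 °C. Wells punched and loaded with compound in DMSO (6.25 or 12.5 μg/mL). DMSO control. Triplicate plates held at 25 °C for 72 h. Inhibition zone diameter measured. A. terreus strain NCIM 1325.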

Staphylococcus aureus [2] = assay: Antibacterial activity against Staphylococcus aureus at 6.25 ug/ml after 24 to 48 hrs by well plate diffusion method
How it was run: (§2)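 Agar well diffusion: 15-20 mL agar per dish, plates dried 1 h at 37 ± 2 °C in laminar flow, then seeded. Wells cut with an agar punch, each loaded with compound dissolved in DMSO (6.25 or 12.5 μg/mL). DMSO solvent control, ciprofloxacin standard. Plates in triplicate, incubated 37 ± 2 °C for 24–48 h. Inhibition zone diameter read in mm, with SD.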

Staphylococcus aureus [3] = assay: Antibacterial activity against Staphylococcus aureus at 12.5 ug/ml after 24 to 48 hrs by well plate diffusion method; how it was run: as §2
Escherichia coli [4] = assay: Antibacterial activity against Escherichia coli at 6.25 ug/ml after 24 to 48 hrs by well plate diffusion method; how it was run: as §2
Escherichia coli [5] = assay: Antibacterial activity against Escherichia coli at 12.5 ug/ml after 24 to 48 hrs by well plate diffusion method; how it was run: as §2
Xanthomonas sp. [6] = assay: Antibacterial activity against Xanthomonas sp. at 6.25 ug/ml after 24 to 48 hrs by well plate diffusion method; how it was run: as §2
Xanthomonas sp. [7] = assay: Antibacterial activity against Xanthomonas sp. at 12.5 ug/ml after 24 to 48 hrs by well plate diffusion method; how it was run: as §2
Salmonella sp. [8] = assay: Antibacterial activity against Salmonella sp. at 6.25 ug/ml after 24 to 48 hrs by well plate diffusion method; how it was run: as §2
Salmonella sp. [9] = assay: Antibacterial activity against Salmonella sp. at 12.5 ug/ml after 24 to 48 hrs by well plate diffusion method; how it was run: as §2
Aspergillus niger [10] = assay: Antifungal activity against Aspergillus niger at 6.25 ug/ml after 72 hrs by well plate method
Aspergillus niger [11] = assay: Antifungal activity against Aspergillus niger at 12.5 ug/ml after 72 hrs by well plate method
Aspergillus flavus [12] = assay: Antifungal activity against Aspergillus flavus at 6.25 ug/ml after 72 hrs by well plate method
Aspergillus flavus [13] = assay: Antifungal activity against Aspergillus flavus at 12.5 ug/ml after 72 hrs by well plate method
Penicillium sp. [14] = assay: Antifungal activity against Penicillium sp. at 6.25 ug/ml after 72 hrs by well plate method
Penicillium sp. [15] = assay: Antifungal activity against Penicillium sp. at 12.5 ug/ml after 72 hrs by well plate method
Aspergillus terreus [16] = assay: Antifungal activity against Aspergillus terreus at 6.25 ug/ml after 72 hrs by well plate method; how it was run: as §1

With `Fc1ccc(-c2cc(-c3nc4ccccc4[nH]3)c3ccccc3n2)cc1` the zone of inhibition at 12.5 µg/mL (Aspergillus terreus [1]) was 14 mm, the zone of inhibition at 6.25 µg/mL (Staphylococcus aureus [2]) was 12 mm and the zone of inhibition at 12.5 µg/mL (Staphylococcus aureus [3]) was 13 mm. It also gave a zone of inhibition at 6.25 µg/mL (Escherichia coli [4]) of 11 mm, a zone of inhibition at 12.5 µg/mL (Escherichia coli [5]) of 16 mm and a zone of inhibition at 6.25 µg/mL (Xanthomonas sp. [6]) of 11 mm. The zone of inhibition at 12.5 µg/mL (Xanthomonas sp. [7]) was 12 mm, the zone of inhibition at 6.25 µg/mL (Salmonella sp. [8]) was 9 mm and the zone of inhibition at 12.5 µg/mL (Salmonella sp. [9]) was 15 mm. The zone of inhibition at 6.25 µg/mL (Aspergillus niger [10]) was 11 mm, the zone of inhibition at 12.5 µg/mL (Aspergillus niger [11]) was 12 mm and the zone of inhibition at 6.25 µg/mL (Aspergillus flavus [12]) was 11 mm. The zone of inhibition at 12.5 µg/mL (Aspergillus flavus [13]) was 12 mm, the zone of inhibition at 6.25 µg/mL (Penicillium sp. [14]) was 15 mm and the zone of inhibition at 12.5 µg/mL (Penicillium sp. [15]) was 17 mm. It also gave a zone of inhibition at 6.25 µg/mL (Aspergillus terreus [16]) of 12 mm.
`Fc1ccc(-c2cc(-c3nc4cc(Cl)c(Cl)cc4[nH]3)c3ccccc3n2)cc1` was tested, and the zone of inhibition at 12.5 µg/mL (Aspergillus terreus [1]) was 11 mm, the zone of inhibition at 6.25 µg/mL (Staphylococcus aureus [2]) was 12 mm and the zone of inhibition at 12.5 µg/mL (Staphylococcus aureus [3]) was 16 mm. For the same compound, the zone of inhibition at 6.25 µg/mL (Escherichia coli [4]) was 12 mm, the zone of inhibition at 12.5 µg/mL (Escherichia coli [5]) was 16 mm and the zone of inhibition at 6.25 µg/mL (Xanthomonas sp. [6]) was 20 mm. The zone of inhibition at 12.5 µg/mL (Xanthomonas sp. [7]) was 22 mm, the zone of inhibition at 6.25 µg/mL (Salmonella sp. [8]) was 11 mm and the zone of inhibition at 12.5 µg/mL (Salmonella sp. [9]) was 12 mm. The zone of inhibition at 6.25 µg/mL (Aspergillus niger [10]) was 10 mm, the zone of inhibition at 12.5 µg/mL (Aspergillus niger [11]) was 12 mm and the zone of inhibition at 6.25 µg/mL (Aspergillus flavus [12]) was 10 mm. It also gave a zone of inhibition at 12.5 µg/mL (Aspergillus flavus [13]) of 10 mm, a zone of inhibition at 6.25 µg/mL (Penicillium sp. [14]) of 12 mm and a zone of inhibition at 12.5 µg/mL (Penicillium sp. [15]) of 12 mm. The zone of inhibition at 6.25 µg/mL (Aspergillus terreus [16]) was 10 mm.
